{
  "source": "paper PMC13252795",
  "about": "(International journal for parasitology, 2017)",
  "key": {"[1]": {"biological_target": "recombinant BbCDPK1 (rBbCDPK1) (Besnoitia besnoiti, UniProt A0A290U7L2)", "assay": "BbCDPK1 enzymatic activity inhibition, Kinase-Glo luciferase assay", "type": "biochemical"}, "Marc-145 cells": {"test_system": "Marc-145 cells", "assay": "Mammalian cell toxicity, XTT cell viability assay", "type": "cell-based", "conditions": "uninfected Marc-145 cells, 5 μM, 72 h", "in_short": "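Exponential-phase Marc-145 cells were seeded at 2 × 10^5 cells/mL together with test compound dissolved in DMSO, in quadruplicate, and grown 72 h at 37 °C in humidified 5% CO2. XTT reagent was then added for 4 h, and […]. Percent growth inhibition was calculated relative to the DMSO vehicle.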"}, "[2]": {"test_system": "B. besnoiti tachyzoites (Bb-Spain1) in Marc-145 cells", "assay": "Short term dose-response assays, EC50 and EC99 determination by qPCR", "type": "cell-based, Besnoitia besnoiti"}, "[3]": {"test_system": "B. besnoiti tachyzoites (Bb-Spain1) in HFF cells", "assay": "Transmission electron microscopy of B. besnoiti-infected HFF treated with BKIs", "type": "cell-based, Besnoitia besnoiti", "conditions": "5 μM, HFF cells, 4, 6 and 8 days; listed as BKI-1294"}, "[4]": {"conditions": "cattle; ref Huang et al., 2015; Schaefer et al., 2016; Hulverson et al., 2017; cited from earlier work"}},
  "data": [
    {"compound": "CCOc1ccc2cc(-c3nn(CC4CCN(C)CC4)c4ncnc(N)c34)ccc2c1", "note": "[Compound 1294]", "values": [
      {"measurement": "IC50 values against BbCDPK1 (in words)", "setting": "[1]", "result": "lower nanomolar range"},
      {"measurement": "Percentage of cytotoxicity compared to DMSO-treated negative control", "setting": "Marc-145 cells", "result": 5.2, "unit": "%"},
      {"measurement": "EC99 (B. besnoiti)", "setting": "[2]; BKI added at 0 hpi, 3-day proliferation assay, qPCR, Marc-145 cells", "result": 2.38, "unit": "µM"},
      {"measurement": "EC50", "setting": "[2]; Besnoitia besnoiti, MARC145, 72 h, read-out: EC50 (B. besnoiti)", "result": 45, "unit": "nM"},
      {"measurement": "Effect on ultrastructure of tachyzoites (TEM)", "setting": "[3]", "result": "formed multinucleated complexes"},
      {"measurement": "Plasma levels achieved", "setting": "[4]", "result": "up to 5 μM"}
    ]}
  ]
}
